Laboratory results taken from ChEMBL document CHEMBL3864184, “Optimization of Highly Kinase Selective Bis-anilino Pyrimidine PAK1 Inhibitors” (ACS Med Chem Lett, 2016).
Activity calls are given as the source filed them. No cut-off for these calls is given here.

What was measured:
[1] = Distribution coefficient, logD of the compound; format: physicochemical; conditions: octanol/water
[2] = molecular target: T1, 5-hydroxytryptamine receptor 2C (Homo sapiens) (UniProt P28335); test: Activity at 5HT2C receptor (unknown origin) at <1 uM
T1 sequence (whole entry): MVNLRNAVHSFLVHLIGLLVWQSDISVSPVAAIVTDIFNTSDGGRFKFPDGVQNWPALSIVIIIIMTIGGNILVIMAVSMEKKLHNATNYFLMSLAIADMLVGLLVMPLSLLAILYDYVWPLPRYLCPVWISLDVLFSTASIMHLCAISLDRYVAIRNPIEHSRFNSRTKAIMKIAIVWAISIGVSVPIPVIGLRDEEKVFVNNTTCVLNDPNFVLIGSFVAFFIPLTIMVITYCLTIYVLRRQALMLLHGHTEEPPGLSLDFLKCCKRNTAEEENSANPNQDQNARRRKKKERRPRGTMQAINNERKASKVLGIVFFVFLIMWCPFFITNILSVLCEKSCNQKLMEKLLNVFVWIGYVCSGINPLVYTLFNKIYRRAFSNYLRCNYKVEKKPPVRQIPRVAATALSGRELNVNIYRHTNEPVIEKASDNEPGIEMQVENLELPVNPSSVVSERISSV

[3] = molecular target: T2, Muscarinic acetylcholine receptor M1 (Homo sapiens) (UniProt P11229); test: Activity at muscarinic acetylcholine receptor M1 (unknown origin) at <1 uM
T2 sequence (whole entry): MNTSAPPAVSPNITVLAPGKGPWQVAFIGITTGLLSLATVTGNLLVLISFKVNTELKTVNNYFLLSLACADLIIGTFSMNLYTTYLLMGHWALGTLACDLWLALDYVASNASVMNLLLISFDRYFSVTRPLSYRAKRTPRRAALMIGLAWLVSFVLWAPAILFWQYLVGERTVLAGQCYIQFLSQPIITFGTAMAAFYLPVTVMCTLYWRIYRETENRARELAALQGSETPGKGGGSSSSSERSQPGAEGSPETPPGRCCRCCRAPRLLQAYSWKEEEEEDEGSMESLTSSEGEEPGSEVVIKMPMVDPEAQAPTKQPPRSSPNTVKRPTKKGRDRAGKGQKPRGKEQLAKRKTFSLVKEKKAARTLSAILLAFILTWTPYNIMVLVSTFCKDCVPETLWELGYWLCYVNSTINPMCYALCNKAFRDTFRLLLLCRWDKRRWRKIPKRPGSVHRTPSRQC

[4] = molecular target: PAK2 (serine/threonine-protein kinase PAK 2) (Homo sapiens, UniProt Q13177); test: Inhibition of N-terminal 6His-tagged recombinant human PAK2 (3-end residues) expressed in expressed in Escherichia coli at 100 nM
Chain of PAK2 (serine/threonine-protein kinase PAK 2) (Q13177 whole entry): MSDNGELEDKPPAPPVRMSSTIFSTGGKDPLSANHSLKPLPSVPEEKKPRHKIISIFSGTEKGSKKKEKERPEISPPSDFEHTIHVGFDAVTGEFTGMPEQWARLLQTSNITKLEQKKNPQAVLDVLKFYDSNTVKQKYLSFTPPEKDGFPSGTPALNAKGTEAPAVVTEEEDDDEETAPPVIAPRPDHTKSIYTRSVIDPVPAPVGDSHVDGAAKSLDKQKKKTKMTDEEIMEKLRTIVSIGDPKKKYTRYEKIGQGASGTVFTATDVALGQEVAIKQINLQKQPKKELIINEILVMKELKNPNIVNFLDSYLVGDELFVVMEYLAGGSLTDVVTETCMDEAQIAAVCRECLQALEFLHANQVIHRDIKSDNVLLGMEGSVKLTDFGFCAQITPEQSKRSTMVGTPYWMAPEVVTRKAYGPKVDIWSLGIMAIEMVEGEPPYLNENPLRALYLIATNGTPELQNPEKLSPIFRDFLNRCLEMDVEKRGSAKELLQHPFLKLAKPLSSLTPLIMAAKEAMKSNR

[5] = molecular target: T3, Tyrosine-protein kinase Lyn (Homo sapiens, UniProt P07948); test: Inhibition of N-terminal his6-tagged recombinant full-length human LYN expressed in baculovirus infected Sf21 cells at 100 nM
Target sequence in this assay (P07948 2-512 limits assumed): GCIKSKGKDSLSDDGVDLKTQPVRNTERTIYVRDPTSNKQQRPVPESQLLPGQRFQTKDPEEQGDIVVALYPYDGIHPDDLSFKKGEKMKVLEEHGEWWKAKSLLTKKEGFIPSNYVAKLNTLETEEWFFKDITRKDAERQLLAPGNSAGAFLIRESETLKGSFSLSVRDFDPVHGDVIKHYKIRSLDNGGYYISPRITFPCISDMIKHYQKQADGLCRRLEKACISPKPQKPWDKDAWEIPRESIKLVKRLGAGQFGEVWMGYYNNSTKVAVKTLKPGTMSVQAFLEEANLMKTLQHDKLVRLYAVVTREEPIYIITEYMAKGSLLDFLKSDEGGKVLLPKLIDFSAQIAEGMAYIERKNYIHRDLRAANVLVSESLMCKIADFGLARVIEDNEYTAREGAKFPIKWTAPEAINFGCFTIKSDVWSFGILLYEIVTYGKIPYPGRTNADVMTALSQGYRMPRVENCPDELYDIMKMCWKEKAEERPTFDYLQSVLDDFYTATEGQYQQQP

[6] = molecular target: T4, Protein kinase C theta type (Homo sapiens, UniProt Q04759); test: Inhibition of human PKCtheta at 100 nM
[7] = molecular target: T5, Tyrosine-protein kinase Fyn (Homo sapiens, UniProt P06241); test: Inhibition of N-Terminal His6-tagged full length recombinant human FYN expressed in baculovirus expression system at 100 nM
[8] = molecular target: T6, Proto-oncogene tyrosine-protein kinase Src (Homo sapiens, UniProt P12931); test: Inhibition of N-terminal His6-tagged recombinant human Src (1 to 530 residues) expressed in baculovirus infected sf21 cells at 100 nM
T6 sequence (P12931 2-536 limits assumed): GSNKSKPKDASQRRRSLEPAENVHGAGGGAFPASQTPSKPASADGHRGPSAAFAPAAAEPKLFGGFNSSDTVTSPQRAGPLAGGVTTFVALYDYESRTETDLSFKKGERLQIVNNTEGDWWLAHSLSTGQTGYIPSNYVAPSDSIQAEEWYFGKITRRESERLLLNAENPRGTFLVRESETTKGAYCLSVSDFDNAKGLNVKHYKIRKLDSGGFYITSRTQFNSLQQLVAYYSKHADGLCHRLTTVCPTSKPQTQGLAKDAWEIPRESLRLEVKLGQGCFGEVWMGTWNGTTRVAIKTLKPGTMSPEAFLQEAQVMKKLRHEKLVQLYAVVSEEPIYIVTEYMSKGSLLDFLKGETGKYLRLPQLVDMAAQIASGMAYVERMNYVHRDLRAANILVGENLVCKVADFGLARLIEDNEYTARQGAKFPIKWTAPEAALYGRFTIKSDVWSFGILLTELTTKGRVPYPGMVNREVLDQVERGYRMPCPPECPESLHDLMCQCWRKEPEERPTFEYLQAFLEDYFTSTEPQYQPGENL

[9] = molecular target: T7, Tyrosine-protein kinase Yes (Homo sapiens, UniProt P07947); test: Inhibition of N-terminal 6His-tagged full length recombinant human YES expressed in baculovirus expression system
[10] = molecular target: T3, Tyrosine-protein kinase Lyn; test: Inhibition of N-terminal his6-tagged recombinant full-length human LYN expressed in baculovirus infected Sf21 cells
Target sequence in this assay (P07948 whole entry): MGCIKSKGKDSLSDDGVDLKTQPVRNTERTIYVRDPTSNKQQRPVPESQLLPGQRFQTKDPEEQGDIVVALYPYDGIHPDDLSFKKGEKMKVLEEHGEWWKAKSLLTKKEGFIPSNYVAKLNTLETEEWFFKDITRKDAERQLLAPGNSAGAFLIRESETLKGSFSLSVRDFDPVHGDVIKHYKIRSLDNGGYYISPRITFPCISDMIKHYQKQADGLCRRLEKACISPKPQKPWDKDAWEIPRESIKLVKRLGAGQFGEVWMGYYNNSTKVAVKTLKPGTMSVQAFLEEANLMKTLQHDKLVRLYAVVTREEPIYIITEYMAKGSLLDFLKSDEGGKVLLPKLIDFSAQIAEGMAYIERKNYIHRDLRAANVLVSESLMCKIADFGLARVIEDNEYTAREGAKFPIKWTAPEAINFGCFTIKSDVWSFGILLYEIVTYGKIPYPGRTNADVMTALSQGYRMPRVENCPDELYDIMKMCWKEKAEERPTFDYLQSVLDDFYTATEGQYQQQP

[11] = molecular target: T4, Protein kinase C theta type; test: Inhibition of C-terminal 6His-tagged recombinant full length human PKCtheta expressed in fall armyworm Sf21 cells
[12] = molecular target: T5, Tyrosine-protein kinase Fyn; test: Inhibition of N-Terminal His6-tagged full length recombinant human FYN expressed in baculovirus expression system
[13] = molecular target: T6, Proto-oncogene tyrosine-protein kinase Src; test: Inhibition of N-terminal His6-tagged recombinant human Src (1 to 530 residues) expressed in baculovirus infected sf21 cells
[14] = molecular target: T8, Tyrosine-protein kinase Lck (Homo sapiens, UniProt P06239); test: Inhibition of N-terminal 6His-tagged full length recombinant human LCK expressed in baculovirus expression system
Target sequence in this assay (P06239 whole entry): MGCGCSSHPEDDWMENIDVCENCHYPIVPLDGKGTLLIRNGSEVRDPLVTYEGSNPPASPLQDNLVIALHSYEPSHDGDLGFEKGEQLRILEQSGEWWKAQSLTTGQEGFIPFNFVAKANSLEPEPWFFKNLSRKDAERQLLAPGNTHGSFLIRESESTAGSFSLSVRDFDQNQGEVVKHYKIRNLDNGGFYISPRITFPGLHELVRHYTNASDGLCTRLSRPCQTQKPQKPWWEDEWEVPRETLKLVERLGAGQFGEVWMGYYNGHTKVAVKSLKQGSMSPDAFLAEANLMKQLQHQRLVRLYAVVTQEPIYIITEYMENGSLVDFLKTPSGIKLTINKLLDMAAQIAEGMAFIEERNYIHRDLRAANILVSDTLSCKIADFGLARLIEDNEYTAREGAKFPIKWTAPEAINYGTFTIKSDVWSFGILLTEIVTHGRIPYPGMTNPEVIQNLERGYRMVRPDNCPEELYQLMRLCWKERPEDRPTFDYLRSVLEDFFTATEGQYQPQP

[15] = molecular target: T9, Muscarinic acetylcholine receptor M2 (Homo sapiens) (UniProt P08172); test: Activity at muscarinic acetylcholine receptor M2 (unknown origin) at <1 uM
T9 sequence (whole entry): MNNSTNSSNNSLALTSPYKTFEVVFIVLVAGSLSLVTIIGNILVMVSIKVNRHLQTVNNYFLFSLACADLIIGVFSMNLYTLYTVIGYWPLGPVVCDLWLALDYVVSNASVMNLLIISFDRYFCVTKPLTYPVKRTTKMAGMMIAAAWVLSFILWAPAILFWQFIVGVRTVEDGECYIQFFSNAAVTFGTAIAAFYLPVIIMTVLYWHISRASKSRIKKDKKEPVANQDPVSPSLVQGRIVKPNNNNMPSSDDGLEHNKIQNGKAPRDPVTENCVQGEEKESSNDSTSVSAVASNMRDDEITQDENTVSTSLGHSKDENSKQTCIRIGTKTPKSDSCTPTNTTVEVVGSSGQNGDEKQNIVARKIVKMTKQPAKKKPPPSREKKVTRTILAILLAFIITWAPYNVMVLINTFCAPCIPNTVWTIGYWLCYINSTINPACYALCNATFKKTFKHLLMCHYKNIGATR

[16] = molecular target: T10, Muscarinic acetylcholine receptor M5 (Homo sapiens) (UniProt P08912); test: Activity at muscarinic acetylcholine receptor M5 (unknown origin) at <1 uM
T10 sequence (whole entry): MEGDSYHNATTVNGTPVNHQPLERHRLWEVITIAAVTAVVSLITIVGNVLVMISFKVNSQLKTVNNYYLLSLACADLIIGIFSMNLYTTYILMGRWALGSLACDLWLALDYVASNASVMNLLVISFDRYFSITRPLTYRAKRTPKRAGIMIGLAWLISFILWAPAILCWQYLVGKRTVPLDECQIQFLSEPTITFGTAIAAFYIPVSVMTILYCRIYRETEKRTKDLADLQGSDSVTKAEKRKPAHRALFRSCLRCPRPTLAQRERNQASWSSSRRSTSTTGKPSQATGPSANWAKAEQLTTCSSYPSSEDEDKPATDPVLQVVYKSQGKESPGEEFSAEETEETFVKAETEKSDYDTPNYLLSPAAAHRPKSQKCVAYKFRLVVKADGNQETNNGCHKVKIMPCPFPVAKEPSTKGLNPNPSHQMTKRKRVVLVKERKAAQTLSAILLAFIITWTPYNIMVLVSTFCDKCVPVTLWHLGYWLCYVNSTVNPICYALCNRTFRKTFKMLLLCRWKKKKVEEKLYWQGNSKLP

[17] = molecular target: D(3) dopamine receptor (Homo sapiens) (UniProt P35462); test: Activity at dopamine receptor D3 (unknown origin) at <1 uM
Chain of D(3) dopamine receptor (Homo sapiens) (P35462 whole entry): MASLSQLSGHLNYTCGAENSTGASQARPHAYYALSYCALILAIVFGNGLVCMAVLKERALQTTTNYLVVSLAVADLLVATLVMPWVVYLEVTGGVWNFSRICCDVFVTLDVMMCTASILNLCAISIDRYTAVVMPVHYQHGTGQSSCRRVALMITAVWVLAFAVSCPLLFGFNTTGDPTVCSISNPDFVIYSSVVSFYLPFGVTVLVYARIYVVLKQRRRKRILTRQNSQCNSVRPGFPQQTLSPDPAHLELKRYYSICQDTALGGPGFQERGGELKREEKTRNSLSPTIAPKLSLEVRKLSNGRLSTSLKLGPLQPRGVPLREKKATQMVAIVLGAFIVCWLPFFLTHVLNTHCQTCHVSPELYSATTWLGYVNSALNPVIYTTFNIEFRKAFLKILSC

[18] = molecular target: 5-hydroxytryptamine receptor 2B (Homo sapiens) (UniProt P41595); test: Activity at 5HT2B receptor (unknown origin) at <1 uM
Chain of 5-hydroxytryptamine receptor 2B (Homo sapiens) (P41595 whole entry): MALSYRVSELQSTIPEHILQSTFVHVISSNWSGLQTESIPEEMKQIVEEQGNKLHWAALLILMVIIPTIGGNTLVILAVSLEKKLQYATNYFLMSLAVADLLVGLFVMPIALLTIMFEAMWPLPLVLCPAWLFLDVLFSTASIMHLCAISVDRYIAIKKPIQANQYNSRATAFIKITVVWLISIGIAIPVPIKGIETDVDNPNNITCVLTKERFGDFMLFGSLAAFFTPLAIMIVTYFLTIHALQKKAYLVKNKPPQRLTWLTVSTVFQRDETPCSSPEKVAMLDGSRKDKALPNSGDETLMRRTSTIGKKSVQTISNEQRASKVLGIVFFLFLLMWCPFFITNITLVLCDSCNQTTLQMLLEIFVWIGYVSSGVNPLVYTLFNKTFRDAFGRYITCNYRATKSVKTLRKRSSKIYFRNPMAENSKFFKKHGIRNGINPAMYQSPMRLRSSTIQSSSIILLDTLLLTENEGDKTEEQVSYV

[19] = molecular target: Sodium-dependent dopamine transporter (Homo sapiens) (UniProt Q01959); test: Activity at dopamine transporter (unknown origin) at <1 uM
Chain of Sodium-dependent dopamine transporter (Homo sapiens) (Q01959 whole entry): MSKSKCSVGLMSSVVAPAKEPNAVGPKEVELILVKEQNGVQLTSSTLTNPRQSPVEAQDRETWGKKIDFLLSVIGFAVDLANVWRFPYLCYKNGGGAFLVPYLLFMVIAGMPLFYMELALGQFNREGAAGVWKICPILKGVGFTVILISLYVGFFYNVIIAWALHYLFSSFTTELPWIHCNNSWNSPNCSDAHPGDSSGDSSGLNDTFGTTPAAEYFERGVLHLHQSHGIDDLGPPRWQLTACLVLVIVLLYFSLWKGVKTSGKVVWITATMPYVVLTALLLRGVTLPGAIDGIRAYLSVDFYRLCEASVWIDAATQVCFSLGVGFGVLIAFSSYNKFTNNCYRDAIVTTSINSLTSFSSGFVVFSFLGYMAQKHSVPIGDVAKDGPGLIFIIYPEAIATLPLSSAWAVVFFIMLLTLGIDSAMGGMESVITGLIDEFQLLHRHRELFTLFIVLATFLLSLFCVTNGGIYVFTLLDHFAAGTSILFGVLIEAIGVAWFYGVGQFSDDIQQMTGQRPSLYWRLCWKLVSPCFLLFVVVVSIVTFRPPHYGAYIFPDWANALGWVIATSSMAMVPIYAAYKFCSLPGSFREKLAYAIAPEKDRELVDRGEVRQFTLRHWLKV

Homo sapiens = organism: Homo sapiens; test: Activity at CaV-L (unknown origin) at <1 uM
[20] = molecular target: T11, Alpha-1B adrenergic receptor (Homo sapiens) (UniProt P35368); test: Activity at alpha-1B adrenergic receptor (unknown origin) at <1 uM
T11 sequence (whole entry): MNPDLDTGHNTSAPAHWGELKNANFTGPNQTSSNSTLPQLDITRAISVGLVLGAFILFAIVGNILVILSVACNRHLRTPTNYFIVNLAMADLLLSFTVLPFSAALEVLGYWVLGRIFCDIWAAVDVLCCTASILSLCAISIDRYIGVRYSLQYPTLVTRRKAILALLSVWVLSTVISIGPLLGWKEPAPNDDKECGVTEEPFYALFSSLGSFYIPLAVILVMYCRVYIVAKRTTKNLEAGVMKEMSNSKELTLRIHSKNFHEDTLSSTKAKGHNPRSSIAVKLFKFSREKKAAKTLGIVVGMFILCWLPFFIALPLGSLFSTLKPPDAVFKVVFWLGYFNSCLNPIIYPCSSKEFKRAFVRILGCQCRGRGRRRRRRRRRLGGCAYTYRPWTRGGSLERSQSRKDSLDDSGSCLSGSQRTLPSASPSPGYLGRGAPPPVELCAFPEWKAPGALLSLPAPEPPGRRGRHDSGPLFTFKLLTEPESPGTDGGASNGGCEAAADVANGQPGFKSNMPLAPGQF

[21] = molecular target: T12, Alpha-2C adrenergic receptor (Homo sapiens) (UniProt P18825); test: Activity at alpha-2C adrenergic receptor (unknown origin) at <1 uM
T12 sequence (whole entry): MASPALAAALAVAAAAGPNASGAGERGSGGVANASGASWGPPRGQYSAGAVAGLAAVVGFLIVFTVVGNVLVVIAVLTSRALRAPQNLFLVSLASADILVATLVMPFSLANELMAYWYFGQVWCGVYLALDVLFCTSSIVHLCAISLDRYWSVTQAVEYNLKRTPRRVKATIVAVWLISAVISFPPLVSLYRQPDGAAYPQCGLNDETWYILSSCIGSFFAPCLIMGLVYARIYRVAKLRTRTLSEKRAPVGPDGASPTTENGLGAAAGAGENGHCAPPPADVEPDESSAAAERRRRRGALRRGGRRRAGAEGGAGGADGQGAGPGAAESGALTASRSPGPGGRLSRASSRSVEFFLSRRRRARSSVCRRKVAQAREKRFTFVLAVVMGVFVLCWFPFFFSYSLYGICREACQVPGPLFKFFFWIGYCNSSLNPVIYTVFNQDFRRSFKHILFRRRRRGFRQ

[22] = Intrinsic clearance in rat hepatocytes assessed per million cells; format: ADME, cell-based, Hepatocyte; conditions: read-out: CLH
[23] = molecular target: T13, Serine/threonine-protein kinase PAK 2 (Homo sapiens, UniProt Q13177)
T13 sequence (Q13177 whole entry): as the sequence (Q13177 whole entry) above

[24] = molecular target: T13, Serine/threonine-protein kinase PAK 2; remark: listed apart in the source
[25] = molecular target: T7, Tyrosine-protein kinase Yes; conditions: 100 nM
[26] = molecular target: T8, Tyrosine-protein kinase Lck; conditions: Sf21, 100 nM
Target sequence in this assay (P06239 2-509 limits assumed): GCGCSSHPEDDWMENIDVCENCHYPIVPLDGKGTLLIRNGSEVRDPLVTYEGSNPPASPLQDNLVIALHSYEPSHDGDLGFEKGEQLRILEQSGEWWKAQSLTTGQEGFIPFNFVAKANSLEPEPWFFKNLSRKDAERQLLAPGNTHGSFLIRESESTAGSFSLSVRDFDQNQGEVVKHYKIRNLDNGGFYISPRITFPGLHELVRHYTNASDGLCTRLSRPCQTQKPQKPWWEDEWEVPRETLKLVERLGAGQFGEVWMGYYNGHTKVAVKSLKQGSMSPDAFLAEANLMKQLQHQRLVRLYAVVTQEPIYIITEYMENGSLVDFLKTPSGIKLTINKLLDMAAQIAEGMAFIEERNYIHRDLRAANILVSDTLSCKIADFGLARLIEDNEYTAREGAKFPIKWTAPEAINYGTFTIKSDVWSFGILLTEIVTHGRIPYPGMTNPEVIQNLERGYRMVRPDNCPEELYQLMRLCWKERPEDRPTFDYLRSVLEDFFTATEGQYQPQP

[27] = Clearance in mouse at 0.5 mg/kg, iv; format: ADME, organism-based; conditions: in vivo
[28] = Volume of distribution at steady state in mouse at 0.5 mg/kg, iv or 100 mg/kg, po; format: ADME, organism-based; conditions: in vivo, read-out: Vdss
[29] = Half life in mouse at 0.5 mg/kg, iv; format: ADME, organism-based; conditions: in vivo
[30] = Cmax in mouse at 100 mg/kg, po; format: ADME, organism-based; parameters: dose 100 mg/kg, route oral; conditions: in vivo
[31] = Unbound fraction in mouse plasma at 0.5 mg/kg, iv or 100 mg/kg, po; format: ADME, organism-based
Mus musculus = test: Acute toxicity in mouse at 100 mg/kg, po; format: organism-based; conditions: in vivo
Summary of the method: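 Observed for visible signs of toxicity during a mouse pharmacokinetic study after an oral 100 mg/Kg dose. This was not a maximum tolerated dose study.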

## Cc1ccc(CO)cc1N(C)c1nc(Nc2ccc(N3CCN(C)CC3)c(S(C)(=O)=O)c2)ncc1F
[1]
  logD: 2.6

## CCS(=O)(=O)c1cc(Nc2ncc(F)c(N(Cc3ccccc3)c3cc(CO)ccc3C)n2)ccc1N1CCN(C)CC1
[1]
  logD: 2.8

## Cc1ccc(N(C)c2nc(Nc3cc(N4CCOCC4)cc(S(C)(=O)=O)c3)ncc2F)cc1CO
[1]
  logD: 3.3

## CCS(=O)(=O)c1cc(Nc2ncc(F)c(N(Cc3ccccc3C#N)c3cc(CO)ccc3C)n2)ccc1N1CCN(C)CC1
[2]
  Activity: Active
[3]
  Activity: Active
[1]
  logD: 3.7
[4]
  inhibition at 0.1 µM: 98%
[5]
  inhibition: 91%
[6]
  inhibition: 91%
[7]
  inhibition: 87%
[8]
  inhibition: 86%
[9]
  IC50: 4 nM
[10]
  IC50: 31 nM
[11]
  IC50: 7 nM
[12]
  IC50: 45 nM
[13]
  IC50: 93 nM
[14]
  IC50: 36 nM
[15]
  Activity: Active
[16]
  Activity: Active
[17]
  Activity: Active
[18]
  Activity: Active
[19]
  Activity: Active
Homo sapiens
  Activity: Active
[20]
  Activity: Active
[21]
  Activity: Active
[22]
  hepatocyte CLint: 30 µL/min/1e6 cells
[23]
  IC50: 6 nM
[24]
  Kd: 0.32 nM
[25]
  inhibition: 95%
[26]
  inhibition: 83%

## CCS(=O)(=O)c1cc(Nc2ncc(F)c(N(C)c3cc(CO)c(C)cc3C)n2)ccc1N1C[C@@H]2C[C@H]1CN2C
[1]
  logD: 2.5
[22]
  hepatocyte CLint: 11 µL/min/1e6 cells
[27]
  clearance: 22 mL/min/kg
[28]
  Vd: 1.4 L/kg
[29]
  half-life: 1 h
[30]
  Cmax: 7.7 µM
[31]
  fraction unbound: 0.029
Mus musculus
  Activity: Non-Toxic

## CCS(=O)(=O)c1cc(Nc2ncc(F)c(N(Cc3ccccc3F)c3cc(CO)ccc3C)n2)ccc1N1CCN(C)CC1
[1]
  logD: 3.3

## CCS(=O)(=O)c1cc(Nc2ncc(F)c(N(C)c3cc(CO)ccc3C)n2)ccc1N1CCN(C)CC1
[1]
  logD: 3

## CCS(=O)(=O)c1cc(Nc2ncc(F)c(N(C)c3cc(CO)c(C)cc3C)n2)ccc1N1CCN(C)CC1
[1]
  logD: 3.8
